# System: Staphylococcus aureus
# Assay: Potentiation of oxacillin-induced antibacterial activity against Staphylococcus aureus NRS386 assessed as oxacillin MIC at 20 uM
# Format: functional
# Conditions: USA700 NRS386
row,SMILES,MIC [µg/mL]
1,CN(Cc1ccccc1N(CCO)S(=O)(=O)c1ccccc1)C(=O)/C=C/c1ccc(C(F)(F)F)cc1,2
2,Cc1ccc(S(=O)(=O)N(CCO)c2ccccc2CN(C)C(=O)/C=C/c2ccc(C(F)(F)F)cc2)cc1,4
3,CCc1ccc(S(=O)(=O)N(CCO)c2ccccc2CN(C)C(=O)/C=C/c2ccc(C(F)(F)F)cc2)cc1,8
4,Cc1ccc(S(=O)(=O)N(CCO)c2ccccc2CN(C)C(=O)/C=C/c2ccc(Cl)cc2)cc1,4
5,CN(Cc1ccccc1N(CCO)S(=O)(=O)c1ccc(F)cc1)C(=O)/C=C/c1ccc(C(F)(F)F)cc1,8
6,Cc1ccc(S(=O)(=O)N(CCO)c2ccccc2CN(C)C(=O)/C=C/c2ccc(C(F)(F)F)cc2)cc1F,8
7,CN(Cc1ccccc1N(CCO)S(=O)(=O)c1ccc(F)cc1)C(=O)/C=C/c1ccc(Cl)cc1,1

# System: Staphylococcus aureus
# Assay: Potentiation of oxacillin-induced antibacterial activity against methicillin/oxacillin/tetracycline-resistant Staphylococcus aureus NRS100 assessed as oxacillin MIC at 20 uM
# Format: functional
# Conditions: not given
# Summary of the method: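 Oxacillin MIC measured with the synthetic potentiator held at a fixed 20 μM. Two-fold serial dilution in cation-adjusted Mueller-Hinton II broth containing 2.4% DMSO. Inoculum 5 × 10⁵ CFU mL⁻¹, incubated at 36 °C for 16–20 h. Run in triplicate.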
row,SMILES,MIC [µg/mL]
1,CN(Cc1ccccc1N(CCO)S(=O)(=O)c1ccccc1)C(=O)/C=C/c1ccc(C(F)(F)F)cc1,2
2,Cc1ccc(S(=O)(=O)N(CCO)c2ccccc2CN(C)C(=O)/C=C/c2ccc(C(F)(F)F)cc2)cc1,4
3,CCc1ccc(S(=O)(=O)N(CCO)c2ccccc2CN(C)C(=O)/C=C/c2ccc(C(F)(F)F)cc2)cc1,16
4,Cc1ccc(S(=O)(=O)N(CCO)c2ccccc2CN(C)C(=O)/C=C/c2ccc(Cl)cc2)cc1,2
5,CN(Cc1ccccc1N(CCO)S(=O)(=O)c1ccc(F)cc1)C(=O)/C=C/c1ccc(C(F)(F)F)cc1,2
6,Cc1ccc(S(=O)(=O)N(CCO)c2ccccc2CN(C)C(=O)/C=C/c2ccc(C(F)(F)F)cc2)cc1F,2
7,CN(Cc1ccccc1N(CCO)S(=O)(=O)c1ccc(F)cc1)C(=O)/C=C/c1ccc(Cl)cc1,1

# System: Staphylococcus aureus
# Assay: Potentiation of oxacillin-induced antibacterial activity against Staphylococcus aureus MRSA252 assessed as oxacillin MIC at 20 uM (reference value: 256 ug/ml)
# Format: functional
# Conditions: not given
row,SMILES,MIC [µg/mL]
1,CN(Cc1ccccc1N(CCO)S(=O)(=O)c1ccccc1)C(=O)/C=C/c1ccc(C(F)(F)F)cc1,4
2,Cc1ccc(S(=O)(=O)N(CCO)c2ccccc2CN(C)C(=O)/C=C/c2ccc(C(F)(F)F)cc2)cc1,2
3,CCc1ccc(S(=O)(=O)N(CCO)c2ccccc2CN(C)C(=O)/C=C/c2ccc(C(F)(F)F)cc2)cc1,4
4,CN(Cc1ccccc1N(CCO)S(=O)(=O)c1ccsc1)C(=O)/C=C/c1ccc(Cl)cc1,≥ 256
5,CN(Cc1ccccc1N(CCO)S(=O)(=O)c1ccc([N+](=O)[O-])cc1)C(=O)/C=C/c1ccc(C(F)(F)F)cc1,≥ 256
6,Cc1ccc(S(=O)(=O)N(CCO)c2ccccc2CN(C)C(=O)/C=C/c2ccc(Br)s2)cc1,≥ 256
7,Cc1ccc(S(=O)(=O)N(CCO)c2ccccc2CN(C)C(=O)/C=C/c2ccc(Cl)cc2)cc1,2
8,CCN(Cc1ccccc1N(CCO)S(=O)(=O)c1ccc(C)cc1)C(=O)/C=C/c1ccc(C(F)(F)F)cc1,≥ 256
9,C=CCN(C)Cc1ccccc1N(CCO)S(=O)(=O)c1ccc(Cl)cc1,≥ 256
10,Cc1ccc(S(=O)(=O)N(CCO)c2ccccc2CN(C)C(=O)c2ccc3cc(Br)ccc3c2)cc1,≥ 256
11,COc1ccc(S(=O)(=O)N(CCO)c2ccccc2CN(C)C/C=C/c2ccccc2)cc1,≥ 256
12,Cc1ccc(S(=O)(=O)N(CCO)c2ccccc2CN(C)C(=O)/C=C/c2ccc(Cl)cc2Cl)cc1,≥ 256
13,CN(Cc1ccccc1N(CCO)S(=O)(=O)c1ccc(F)cc1)C(=O)/C=C/c1ccc(C(F)(F)F)cc1,2
14,Cc1ccc(S(=O)(=O)N(CCO)c2ccccc2CN(C)C(=O)/C=C/c2ccc(C(F)(F)F)cc2)cc1F,4
15,CN(Cc1ccccc1N(CCO)S(=O)(=O)c1ccc(F)cc1)C(=O)/C=C/c1ccc(Cl)cc1,4

# Now from value to molecule:
row,MIC [µg/mL],SMILES
1,≥ 256,C=CCN(C)Cc1ccccc1N(CCO)S(=O)(=O)c1ccc(C)cc1
2,≥ 256,C=CCN(Cc1ccccc1N(CCO)S(=O)(=O)c1ccc(OC)cc1)C(C)C
3,≥ 256,Cc1ccc(S(=O)(=O)N(CCO)c2cccc(CN(C)C(=O)/C=C/c3ccc(C(F)(F)F)cc3)c2)cc1
4,≥ 256,CC(=O)Nc1ccc(/C=C/C(=O)N(C)Cc2ccccc2N(CCO)S(=O)(=O)c2ccc(C)cc2)cc1
5,≥ 256,Cc1ccc(S(=O)(=O)N(CCO)c2ccccc2CN(C)C(=O)/C=C/c2ccco2)cc1
6,≥ 256,CN(Cc1ccccc1NS(=O)(=O)c1ccc(F)cc1)C(=O)/C=C/c1ccc(C(F)(F)F)cc1
7,≥ 256,COc1ccc(/C=C/C(=O)N(C)Cc2ccccc2N(CCO)S(=O)(=O)c2ccc(C)cc2)cc1
8,16,Cc1ccc(S(=O)(=O)N(CCO)c2ccccc2CN(C)C(=O)/C=C/c2ccc(Cl)c(Cl)c2)cc1
9,≥ 256,Cc1ccc(S(=O)(=O)N(CCO)c2ccccc2CN(C)C(=O)/C=C/c2cccnc2)cc1
10,32,Cc1ccc(S(=O)(=O)N(CCO)c2ccccc2CN(C)C/C=C/c2ccc(Cl)cc2)cc1

# System: Staphylococcus aureus
# Assay: Potentiation of oxacillin-induced antibacterial activity against Staphylococcus aureus NRS70 assessed as oxacillin MIC at 20 uM
# Format: functional
# Conditions: not given
row,SMILES,MIC [µg/mL]
1,CN(Cc1ccccc1N(CCO)S(=O)(=O)c1ccccc1)C(=O)/C=C/c1ccc(C(F)(F)F)cc1,16
2,Cc1ccc(S(=O)(=O)N(CCO)c2ccccc2CN(C)C(=O)/C=C/c2ccc(C(F)(F)F)cc2)cc1,16
3,CCc1ccc(S(=O)(=O)N(CCO)c2ccccc2CN(C)C(=O)/C=C/c2ccc(C(F)(F)F)cc2)cc1,16
4,Cc1ccc(S(=O)(=O)N(CCO)c2ccccc2CN(C)C(=O)/C=C/c2ccc(Cl)cc2)cc1,8
5,CN(Cc1ccccc1N(CCO)S(=O)(=O)c1ccc(F)cc1)C(=O)/C=C/c1ccc(C(F)(F)F)cc1,16
6,Cc1ccc(S(=O)(=O)N(CCO)c2ccccc2CN(C)C(=O)/C=C/c2ccc(C(F)(F)F)cc2)cc1F,16
7,CN(Cc1ccccc1N(CCO)S(=O)(=O)c1ccc(F)cc1)C(=O)/C=C/c1ccc(Cl)cc1,8

# System: Staphylococcus aureus
# Assay: Potentiation of oxacillin-induced antibacterial activity against Staphylococcus aureus MRSA252 assessed as fold reduction in oxacillin MIC at 20 uM relative to oxacillin alone
# Format: functional
# Conditions: not given
row,SMILES,fold change (FC)
1,CN(Cc1ccccc1N(CCO)S(=O)(=O)c1ccccc1)C(=O)/C=C/c1ccc(C(F)(F)F)cc1,64
2,Cc1ccc(S(=O)(=O)N(CCO)c2ccccc2CN(C)C(=O)/C=C/c2ccc(C(F)(F)F)cc2)cc1,128
3,CCc1ccc(S(=O)(=O)N(CCO)c2ccccc2CN(C)C(=O)/C=C/c2ccc(C(F)(F)F)cc2)cc1,64
4,Cc1ccc(S(=O)(=O)N(CCO)c2ccccc2CN(C)C(=O)/C=C/c2ccc(Cl)cc2)cc1,128
5,CN(Cc1ccccc1N(CCO)S(=O)(=O)c1ccc(F)cc1)C(=O)/C=C/c1ccc(C(F)(F)F)cc1,128
6,Cc1ccc(S(=O)(=O)N(CCO)c2ccccc2CN(C)C(=O)/C=C/c2ccc(C(F)(F)F)cc2)cc1F,64
7,CN(Cc1ccccc1N(CCO)S(=O)(=O)c1ccc(F)cc1)C(=O)/C=C/c1ccc(Cl)cc1,64

# System: Staphylococcus aureus
# Assay: Growth inhibition of Staphylococcus aureus MRSA252
# Format: organism-based
# Conditions: in vitro
# Summary of the method: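 Compound alone was two-fold serially diluted in cation-adjusted Mueller-Hinton II broth containing 2.4% DMSO. Bacteria were inoculated at 5 × 10⁵ CFU mL⁻¹ and incubated at 36 °C for 16–20 h. The MIC was read in triplicate.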
row,SMILES,growth inhibition (GI)
1,CN(Cc1ccccc1N(CCO)S(=O)(=O)c1ccccc1)C(=O)/C=C/c1ccc(C(F)(F)F)cc1,Non-Toxic
2,C=CCN(C)Cc1ccccc1N(CCO)S(=O)(=O)c1ccc(C)cc1,Non-Toxic
3,C=CCN(Cc1ccccc1N(CCO)S(=O)(=O)c1ccc(OC)cc1)C(C)C,Non-Toxic
4,Cc1ccc(S(=O)(=O)N(CCO)c2cccc(CN(C)C(=O)/C=C/c3ccc(C(F)(F)F)cc3)c2)cc1,Non-Toxic
5,Cc1ccc(S(=O)(=O)N(CCO)c2ccccc2CN(C)C(=O)/C=C/c2ccc(C(F)(F)F)cc2)cc1,Non-Toxic
6,CC(=O)Nc1ccc(/C=C/C(=O)N(C)Cc2ccccc2N(CCO)S(=O)(=O)c2ccc(C)cc2)cc1,Non-Toxic
7,Cc1ccc(S(=O)(=O)N(CCO)c2ccccc2CN(C)C(=O)/C=C/c2ccco2)cc1,Non-Toxic
8,CN(Cc1ccccc1NS(=O)(=O)c1ccc(F)cc1)C(=O)/C=C/c1ccc(C(F)(F)F)cc1,Non-Toxic
9,CCc1ccc(S(=O)(=O)N(CCO)c2ccccc2CN(C)C(=O)/C=C/c2ccc(C(F)(F)F)cc2)cc1,Non-Toxic
10,COc1ccc(/C=C/C(=O)N(C)Cc2ccccc2N(CCO)S(=O)(=O)c2ccc(C)cc2)cc1,Non-Toxic
11,Cc1ccc(S(=O)(=O)N(CCO)c2ccccc2CN(C)C(=O)/C=C/c2ccc(Cl)c(Cl)c2)cc1,Non-Toxic
12,Cc1ccc(S(=O)(=O)N(CCO)c2ccccc2CN(C)C(=O)/C=C/c2cccnc2)cc1,Non-Toxic
13,Cc1ccc(S(=O)(=O)N(CCO)c2ccccc2CN(C)C/C=C/c2ccc(Cl)cc2)cc1,Non-Toxic
14,CN(Cc1ccccc1N(CCO)S(=O)(=O)c1ccsc1)C(=O)/C=C/c1ccc(Cl)cc1,Non-Toxic
15,CN(Cc1ccccc1N(CCO)S(=O)(=O)c1ccc([N+](=O)[O-])cc1)C(=O)/C=C/c1ccc(C(F)(F)F)cc1,Non-Toxic
16,Cc1ccc(S(=O)(=O)N(CCO)c2ccccc2CN(C)C(=O)/C=C/c2ccc(Br)s2)cc1,Non-Toxic
17,Cc1ccc(S(=O)(=O)N(CCO)c2ccccc2CN(C)C(=O)/C=C/c2ccc(Cl)cc2)cc1,Non-Toxic
18,CCN(Cc1ccccc1N(CCO)S(=O)(=O)c1ccc(C)cc1)C(=O)/C=C/c1ccc(C(F)(F)F)cc1,Non-Toxic
19,C=CCN(C)Cc1ccccc1N(CCO)S(=O)(=O)c1ccc(Cl)cc1,Non-Toxic
20,Cc1ccc(S(=O)(=O)N(CCO)c2ccccc2CN(C)C(=O)c2ccc3cc(Br)ccc3c2)cc1,Non-Toxic
21,COc1ccc(S(=O)(=O)N(CCO)c2ccccc2CN(C)C/C=C/c2ccccc2)cc1,Non-Toxic
22,Cc1ccc(S(=O)(=O)N(CCO)c2ccccc2CN(C)C(=O)/C=C/c2ccc(Cl)cc2Cl)cc1,Non-Toxic
23,CN(Cc1ccccc1N(CCO)S(=O)(=O)c1ccc(F)cc1)C(=O)/C=C/c1ccc(C(F)(F)F)cc1,Non-Toxic
24,Cc1ccc(S(=O)(=O)N(CCO)c2ccccc2CN(C)C(=O)/C=C/c2ccc(C(F)(F)F)cc2)cc1F,Non-Toxic
25,CN(Cc1ccccc1N(CCO)S(=O)(=O)c1ccc(F)cc1)C(=O)/C=C/c1ccc(Cl)cc1,Non-Toxic

# — ChEMBL document CHEMBL4368884, “Structure-activity relationship of the cinnamamide family of antibiotic potentiators for methicillin-resistant Staphylococcus aureus (MRSA)” (Medchemcomm, 2018)
